Results on 98 molecules are retold here after ChEMBL document CHEMBL4513216, “Probing the Open Global Health Chemical Diversity Library for Multistage-Active Starting Points for Next-Generation Antimalarials” (ACS Infect Dis, 2020).

The structures appear in SMILES notation.

A short description of the series: Toxicity liver stage against HepG2, at 10uM. The class given is cell-based. The arrangement: test concentration 10 uM, cell line HepG2-A16-CD81EGFP. The following applies: human, HepG2-A16-CD81EGFP cells; read-out: INHIBITION
In a few lines: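 Uninfected HepG2-A16-CD81EGFP cells, 3 × 10^3 per well, 1536-well, plated on prespotted compound at 10 μM final, parasite-free screening media added to match infected plates; puromycin 10 μM positive, DMSO 0.5% negative; run in parallel with 48 h PbLuc assay at 37 °C, 5% CO2; viability by CellTiter-Glo luminescence, normalized to controls.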
As to `O=C(c1cscn1)N1CCc2ncc(CN3CCCC3)n2CC1`, the cytotoxicity at 10 µM was -111%. With `COc1ccc(OCCCN2CCOC(Cn3cccn3)C2)cc1` (stereo not drawn), the cytotoxicity at 10 µM turned out to be 5.34%. Next, `Cc1c(C(=O)NC2=NCCS2)cnn1-c1ccc(Cl)cc1`: 1.51%; `CC1(C)CC(=O)N(CC(=O)Nc2ccon2)c2ccccc21`: -3.43%. For `COCCC1(C(=O)O)CCN(c2cc(C)c3ccccc3n2)CC1`, the cytotoxicity at 10 µM was -41.6%.

With `Cc1ccc(C(N)c2cccc(S(C)(=O)=O)c2)cc1` (stereo not drawn), the cytotoxicity at 10 µM was 3.18%. As for `Cn1cc(C(=O)N2CC[C@@H]3[C@@H]2CCN3Cc2cccc(F)c2)cn1`, the cytotoxicity at 10 µM is -2.21%. With `Cc1c(C)n(CC(O)CN2CCC(O)CC2)c2c(Cl)cccc12` (stereo not drawn), the cytotoxicity at 10 µM was -13.9%. For `CCCC(=O)NCCCn1ncc2c(C)cccc21`, the cytotoxicity at 10 µM is 8.6%. Next, `CNc1ncccc1C(=O)N1CCCC2(CCN(C)CC2)CC1`: -9.17%; `O=C(c1cccc2c1OCCO2)N1CCCCC1Cn1cccn1` (stereo not drawn): -4.94%.

In the case of `CC(C)c1cc(N(C)Cc2cc(C3CC3)on2)n2nccc2n1`, the cytotoxicity at 10 µM stood at 4.28%.

Regarding `Cc1cc(C)n(C2CN(CCC(=O)NCCc3ccccc3)C2)n1`, the cytotoxicity at 10 µM came to 11.8%.

For `O=C(c1cn(CC(=O)N2CCCCC2)c2ccccc12)C1CC1`, the cytotoxicity at 10 µM came to 9.14%.

For the molecule `Cc1ccc(S(=O)(=O)NC(C)(C)CN)c(F)c1`, the cytotoxicity at 10 µM is -8.73%. As for `CCC(C(=O)NCCc1coc(-c2ccc(C)cc2)n1)N(C)C` (stereo not drawn), the cytotoxicity at 10 µM was -1.13%. With `COCCOc1ncccc1C(=O)N1CCCCC1c1nccs1` (stereo not drawn), the cytotoxicity at 10 µM was -11.5%.

Turning to `CN(C)Cc1cccc(-c2cccnc2C(=O)NCc2cn(C)cn2)c1`, the cytotoxicity at 10 µM is 4.09%. For `Cc1ccc(C(=O)NC2CC2)c(-n2cnnn2)c1C`, the cytotoxicity at 10 µM is -2.27%. Next, `CC(C)N1CCN(C)C2(CCN(C(=O)c3ccnnc3)CC2)C1=O`: 8.64%; `O=C(CCc1ccco1)Nc1ccc(Br)cn1`: 81.2%. Next, `CC(C)Nc1ccc2nc(C3CCNCC3)nn2c1`: -6.75%; `Cc1nc2c(c(N3CCN(Cc4ccco4)CC3)n1)CCNCC2`: -4.27%; `NC(=O)c1cnn2c(C3CCCN(C4CCOCC4)C3)ccnc12` (stereo not drawn): 4.34%.

For `COc1cccc2cc(CNCc3ccnc(N4CCCCC4)c3)oc12`, the cytotoxicity at 10 µM was -0.381%. For the molecule `N#Cc1cccnc1NCc1ccc(S(=O)(=O)NC2CC2)cc1`, the cytotoxicity at 10 µM turned out to be 6.25%. `CCN(CC)Cc1cn2c(n1)CN(C(=O)Cc1ccsc1)CC2`: the cytotoxicity at 10 µM is -143%.

`Cc1ncnc2c1CCN(C(=O)Cc1ccccn1)CC2`: the cytotoxicity at 10 µM was 8.12%.

Take `Cc1noc(C)c1CN1CCC(N(C)Cc2noc(C(C)C)n2)C1` (stereo not drawn): the cytotoxicity at 10 µM was -6.37%. The figure for `COc1ccc(C(=O)CCc2nc(C3CC3)no2)cc1F` is -2.89%; for `CCn1ccnc1CNc1nccc(-c2cn(C)nc2C)n1` it is -4.6%; for `Cc1cccc(C(=O)N2C[C@@H]3CC[C@H]2CN(S(=O)(=O)N(C)C)C3)n1` it is 7.4%.

As to `Cc1cc(CNC(=O)NC(C)c2ccncc2)no1` (stereo not drawn), the cytotoxicity at 10 µM was -13.5%. For `c1csc(CN2Cc3nccn3CC(Cn3cncn3)C2)n1` (stereo not drawn), the cytotoxicity at 10 µM is -9.35%. For the molecule `CCn1ccc(NC(=O)CN2C(=O)C(C)(C)c3ccccc32)n1`, the cytotoxicity at 10 µM was -16.9%. Regarding `O=C(C1CCCC1)N1CCCC1c1nnc2n1CCCCC2` (stereo not drawn), the cytotoxicity at 10 µM was -2.58%. In the case of `O=C(CCc1ccncc1)Nc1ccc(OCC2CCOCC2)cc1`, the cytotoxicity at 10 µM is -2.98%. As to `Cc1cn2c(n1)CCC(NC(=O)c1ccc(CS(C)(=O)=O)o1)C2` (stereo not drawn), the cytotoxicity at 10 µM was -5%. For the molecule `N#Cc1c(F)cccc1N1CCC(NS(=O)(=O)c2cccs2)CC1`, the cytotoxicity at 10 µM was -7.39%. `Cc1nccn1CCC1CCCCN1Cc1ccc2c(c1)OCCO2` (stereo not drawn): the cytotoxicity at 10 µM was -7.63%. Next, `CCOc1ccc(NC(=O)NCc2cccnc2OCC)cc1`: -8.67%; `Cc1cc(C(F)(F)F)cc(=O)n1Cc1nc(C(C)C)no1`: 0.9%; `COc1cc(CN(C(=O)Nc2cccnc2OC)C2CC2)ccc1O`: -2.14%. In the case of `COc1cccc(NC(=O)N(CCO)C2CCc3ccccc32)c1` (stereo not drawn), the cytotoxicity at 10 µM was -1.08%. Next, `CCc1cccc(NS(=O)(=O)c2cc(C)c(C(=O)O)s2)c1`: -1.23%; `CN(C)C(=O)Cc1nc(CN2CCCC2Cn2cncn2)cs1` (stereo not drawn): 8.58%; `O=C(CCSc1ccc(F)cc1)NS(=O)(=O)c1ccc2c(c1)OCCO2`: 2.36%. The figure for `Cc1cc(C)c(CNC(=O)NCCNc2cnccn2)c(=O)[nH]1` is -43.6%; for `CN(C)c1cc(CC(NC(=O)C2CC2)c2ccccc2)nc(C2CC2)n1` (stereo not drawn) it is 5.73%. With `Cc1nc(CN2CCN(CC3CCOC3)Cc3cccnc32)cs1` (stereo not drawn), the cytotoxicity at 10 µM was found to be 11%.

As for `Cc1nn(C)c(C)c1-c1cnc(CC2CCNCC2)cn1`, the cytotoxicity at 10 µM was -13.7%. Next, `CNC(=O)c1ccc(CN(C)C(=O)Nc2nnc(C(C)C)s2)cc1`: -14%. The figure for `Cc1cc(CC(C)Nc2nc(-c3cccnc3)nc3c2CNC3)[nH]n1` (stereo not drawn) is 3.28%; for `Cc1sc(-c2ccco2)nc1C(=O)N(CC(N)=O)C1CCCC1` it is -2.64%; for `COCC(=O)NCC1CCC(c2ccnc3ncnn23)CC1` (stereo not drawn) it is 1.36%. With `COc1cccc2c1OCCCN(Cc1c[nH]nc1C(=O)O)C2`, the cytotoxicity at 10 µM is 6.5%.

On to `COc1ccnc(N2CCN(Cc3ncc(C(C)(C)C)o3)CC2)n1`, for which the cytotoxicity at 10 µM is -7.2%.

On to `Cc1nc(CNC(C)c2ccc(OCC(=O)NC3CC3)cc2)cs1` (stereo not drawn), for which the cytotoxicity at 10 µM was -2.82%. For `CC(C)c1noc(CCC(=O)NC2CCS(=O)(=O)C2)n1` (stereo not drawn), the cytotoxicity at 10 µM was -15.6%. The figure for `CNc1oc(-c2cc(S(=O)(=O)N3CCCCCC3)c(C)o2)nc1C#N` is -5.28%; for `CC(CCc1ccccc1F)C(=O)NS(C)(=O)=O` (stereo not drawn) it is 3.12%; for `COc1cc(N2CCC3(CC2)CCN(c2cccnc2)C3=O)ncn1` it is -116%. Consider `Cc1nc2ccccc2nc1CN1CCCCC1Cn1cncn1` (stereo not drawn), for which the cytotoxicity at 10 µM is -7.36%. `CC(C)n1nc(CNc2ncccn2)c2c1CN(S(C)(=O)=O)CC2`: the cytotoxicity at 10 µM is -138%. With `COc1ccnc(N2CCN(C(=O)c3ccn(C)c(=O)c3)CC2)n1`, the cytotoxicity at 10 µM is -13.7%. With `Cc1occc1C(=O)N1CCC2(CC1)CC(OCc1ccccn1)CO2` (stereo not drawn), the cytotoxicity at 10 µM is -71.7%.

With `CCN(CC)c1ccc(CNC(=O)N2CCC(C#N)CC2)cc1`, the cytotoxicity at 10 µM was -11.4%.

For the molecule `COCCCS(=O)(=O)N1CCN(C(=O)CO)CC1`, the cytotoxicity at 10 µM was -0.995%. On to `Cc1csc(NC(=O)C2(C)CCCO2)n1` (stereo not drawn), for which the cytotoxicity at 10 µM is -2.54%. Turning to `Cc1nnc(SCC(=O)Nc2csc3nc(=O)c(C)nn23)s1`, the cytotoxicity at 10 µM was found to be 10.8%. In the case of `CCN1CCN(CCC(=O)NC2CC(c3cccc(Cl)c3)C2)CC1` (stereo not drawn), the cytotoxicity at 10 µM is -7.37%. Next, `NC(=O)COc1cccc(C(=O)Nc2cnc3n2CCCC3)c1`: 18.2%; `CC(C)c1nc(CN(CC(N)=O)C(C)C)cs1`: -14.4%. The figure for `Cc1nn(C)cc1S(=O)(=O)NC1(CN2CCOCC2)CCCCC1` is -8.27%.

On to `CC(Cn1cccn1)NCCCc1nc(-c2cccs2)no1` (stereo not drawn), for which the cytotoxicity at 10 µM is -9.8%. Regarding `CSCC(C)N(C)C(=O)CN1CCN(c2ccccn2)CC1` (stereo not drawn), the cytotoxicity at 10 µM was -7.59%. Next, `Cn1ccc(C(=O)Nc2cccc(-c3ccc4c(c3)CCO4)n2)cc1=O`: -1.26%; `Cc1cc2ccncc2n1CC1(O)CCN(C(=O)c2cccnc2)CC1`: 4.18%; `O=C1NCC2(CCCN(C(=O)Nc3ccc4occc4c3)CC2)O1` (stereo not drawn): 2.09%. With `CC(C)COCCCNC(=O)NCC(O)c1cccc(F)c1` (stereo not drawn), the cytotoxicity at 10 µM is -3.1%. On to `CCc1nc(CC)n(CC(=O)NCc2cccc(C)c2)n1`, for which the cytotoxicity at 10 µM is -2.25%. In the case of `Cc1ccccc1C(=O)N1CCOC(c2ncc(CN(C)C)[nH]2)C1` (stereo not drawn), the cytotoxicity at 10 µM is 0.53%. Next, `CCOc1ccccc1C(N)CC(C)C` (stereo not drawn): -0.857%. For `O=C(c1cccc(NCCOc2ccc(F)cc2)c1)N1CCOCC1`, the cytotoxicity at 10 µM was 7.43%. The figure for `O=C(c1cc(-c2cn[nH]c2)nc2cc(F)ccc12)N1CCS(=O)(=O)CC1` is 0.141%; for `O=C(CC1CC2(CCN(CC3CC3)CC2)c2ccccc21)NC1CCC1` (stereo not drawn) it is -4.63%. The figure for `CN(Cc1ccccn1)C(=O)[C@]12COC[C@H]1CN(Cc1cnn(C)c1)C2` is -9.74%; for `CO[C@@H]1CCN(c2nnc(C)s2)C[C@@H]1Cc1ccccc1` it is 10.5%. Take `Cn1ncc2c1C(COCC1CC1)CN(Cc1ccco1)C2` (stereo not drawn): the cytotoxicity at 10 µM is -78.6%.

Take `COCCN(C)CCN1CC2(CCN(C3CCCNC3)CC2)OC1=O` (stereo not drawn): the cytotoxicity at 10 µM came out at 2.28%. With `CN(C)C(=O)Cc1ccc(NC(=O)NC2CCCC2)cc1`, the cytotoxicity at 10 µM is -1.92%. Next, `CN(Cc1cccc(O)c1)C(=O)c1ccc(CCC(C)(C)O)cc1`: 3.58%; `Cc1ccc(C(=O)N(C)Cc2c(C)noc2C)c(=O)[nH]1`: -8.2%. The figure for `Cn1nccc1CNC(=O)NC1CCN(c2ncccc2Cl)C1` (stereo not drawn) is 4.37%.

With `Nc1ccc(CC2COc3ccccc3C2)cn1` (stereo not drawn), the cytotoxicity at 10 µM stood at 0.541%. For `COC[C@@H]1CN(C)C(=O)[C@@H]2CCN(Cc3ccco3)CC[C@H]12`, the cytotoxicity at 10 µM is -6.13%. Next, `CC1CCCCN1C(=O)COc1nc(C(C)(C)C)no1` (stereo not drawn): -3.22%; `c1ccc(SCCN2CCN(CCn3cncn3)CC2)cc1`: -2.88%.
